Laboratory results: publication PMC7384665 (Bioorganic & medicinal chemistry, 2020)
Where two headings read alike, the source gives them in different places.

Experiments:
Recombinant FTase = Recombinant FTase (Rattus norvegicus, UniProt Q02293+Q04631); test: FTase enzyme assay; format: biochemical; details: for FTase inhibitory activity: concentrations as high as 100 μM, data not shown
Recombinant GGTase I = Recombinant GGTase I (Rattus norvegicus, UniProt P53610+Q04631); test: GGTase I enzyme assay; format: biochemical
Method in brief: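 Recombinant GGTase I activity measured by a modified Temple et al. method, with dansyl-peptide substrates (dansyl-GCVLS and dansyl-GCVLL listed for the FTase/GGTase I assays); fluorescence change followed over time on a microplate reader. Test compound run in duplicate at multiple concentrations, three independent experiments; IC50 obtained from concentration-response curves.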

RPMI-8226 myeloma cells [1] = test: H-Ras immunoblot; format: cell-based; details: RPMI-8226 cells, 48 h
RPMI-8226 myeloma cells [2] = test: Cellular assays: Rap1a immunoblot and intracellular lambda light chain ELISA; format: cell-based
[3] = concentrations as high as 100 μM, data not shown

Recombinant GGTase I, sequence (P53610 whole entry, one chain of several): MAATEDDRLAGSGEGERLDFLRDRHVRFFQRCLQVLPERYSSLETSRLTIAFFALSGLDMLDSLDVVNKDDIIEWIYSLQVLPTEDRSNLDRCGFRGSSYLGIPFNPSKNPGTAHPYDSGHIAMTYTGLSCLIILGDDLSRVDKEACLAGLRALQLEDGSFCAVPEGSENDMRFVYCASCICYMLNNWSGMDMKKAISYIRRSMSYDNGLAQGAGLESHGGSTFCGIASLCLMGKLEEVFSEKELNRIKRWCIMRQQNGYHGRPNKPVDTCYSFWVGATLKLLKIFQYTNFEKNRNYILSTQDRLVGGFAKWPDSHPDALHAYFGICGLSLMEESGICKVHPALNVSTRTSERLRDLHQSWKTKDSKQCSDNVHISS
Recombinant FTase, sequence (Q02293 whole entry, one chain of several): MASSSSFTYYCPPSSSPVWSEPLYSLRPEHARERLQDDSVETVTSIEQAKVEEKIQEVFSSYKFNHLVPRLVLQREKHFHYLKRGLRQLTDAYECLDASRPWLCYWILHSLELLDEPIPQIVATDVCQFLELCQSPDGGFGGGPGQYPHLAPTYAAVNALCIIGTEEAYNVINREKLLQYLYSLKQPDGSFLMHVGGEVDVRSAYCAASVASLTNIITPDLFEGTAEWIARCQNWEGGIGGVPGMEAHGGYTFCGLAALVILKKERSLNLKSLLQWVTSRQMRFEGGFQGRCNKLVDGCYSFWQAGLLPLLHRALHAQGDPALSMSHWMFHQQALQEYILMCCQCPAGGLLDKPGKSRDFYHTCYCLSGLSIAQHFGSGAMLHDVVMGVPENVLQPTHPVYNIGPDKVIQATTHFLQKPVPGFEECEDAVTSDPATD

SMILES | FTase inhibitory activity (Recombinant FTase) | GGTase I inhibitory activity (Recombinant GGTase I; [3]) | Effect on H-Ras farnesylation (prenylation) (RPMI-8226 myeloma cells [1]) | also measured
CC(C)=CCC/C(C)=C/CCC(=O)NCCC(P(=O)([O-])[O-])P(=O)([O-])[O-].[Na+].[Na+].[Na+].[Na+] [Compound 2h, Disodium (1-[bis(sodiooxy)phosphoryl]-3-[(4E)-5,9-dimethyldeca-4,8-dienamido]propyl)phosphonate] | no inhibitory activity was observed | no inhibitory activity was observed | None of these compounds (2g, 2h, 2i, 2e, 2d) disrupted H-Ras farnesylation | 
CC(C)=CCCC(=O)NCCC(P(=O)([O-])[O-])P(=O)([O-])[O-].[Na+].[Na+].[Na+].[Na+] [Compound 2j, Disodium (1-[bis(sodiooxy)phosphoryl]-3-(5-methylhex-4-enamido)propyl)phosphonate] |  |  | lack of effect | 
CC(C)=CCC/C(C)=C\CC(=O)NCCC(P(=O)([O-])[O-])P(=O)([O-])[O-].[Na+].[Na+].[Na+].[Na+] [Compound 2g, Disodium (1-[bis(sodiooxy)phosphoryl]-3-[(3Z)-4,8-dimethylnona-3,7-dienamido]propyl)phosphonate] | no inhibitory activity was observed | no inhibitory activity was observed | None of these compounds (2g, 2h, 2i, 2e, 2d) disrupted H-Ras farnesylation | Fold increase in GGDPS inhibitor activity with respect to 2c (RPMI-8226 myeloma cells [2]; Figure 3B, Rap1a immunoblot): 10 fold
CC(C)=CCC/C(C)=C\C(=O)NCCC(P(=O)(O)O)P(=O)(O)O [Compound 2c] |  |  |  | inhibition at 100 µM (Recombinant FTase; read-out: FTase inhibitory activity): < 30%
CC(C)=CCC/C(C)=C/C(=O)NCCC(P(=O)([O-])[O-])P(=O)([O-])[O-].[Na+].[Na+].[Na+].[Na+] [Compound 2b, Disodium (1-[bis(sodiooxy)phosphoryl]-3-[(2E)-3,7-dimethylocta-2,6-dienamido]propyl)phosphonate] |  |  | disrupted H-Ras farnesylation | GGTase I inhibitory activity (Recombinant GGTase I): no inhibitory activity
CC(C)=CCC/C(C)=C\CCC(=O)NCCC(P(=O)([O-])[O-])P(=O)([O-])[O-].[Na+].[Na+].[Na+].[Na+] [Compound 2i, Disodium (1-[bis(sodiooxy)phosphoryl]-3-[(4Z)-5,9-dimethyldeca-4,8-dienamido]propyl)phosphonate] | no inhibitory activity was observed | no inhibitory activity was observed | None of these compounds (2g, 2h, 2i, 2e, 2d) disrupted H-Ras farnesylation | Times less potent than triazole 1 (RPMI-8226 myeloma cells [2]; by LEC): approximately 17 times
CC(C)=CCC[C@@H](C)CC(=O)NCCC(P(=O)([O-])[O-])P(=O)([O-])[O-].[Na+].[Na+].[Na+].[Na+] [Compound 2e, Disodium (1-[bis(sodiooxy)phosphoryl]-3-[(3R)-3,7-dimethyloct-6-enamido]propyl)phosphonate] | no inhibitory activity was observed | no inhibitory activity was observed | None of these compounds (2g, 2h, 2i, 2e, 2d) disrupted H-Ras farnesylation | Fold more potent than S-isomer 2d (RPMI-8226 myeloma cells [2]; cellular assays): 10 fold
CC(C)=CCC[C@H](C)CC(=O)NCCC(P(=O)([O-])[O-])P(=O)([O-])[O-].[Na+].[Na+].[Na+].[Na+] [Compound 2d, Disodium (1-[bis(sodiooxy)phosphoryl]-3-[(3S)-3,7-dimethyloct-6-enamido]propyl)phosphonate] | no inhibitory activity was observed | no inhibitory activity was observed | None of these compounds (2g, 2h, 2i, 2e, 2d) disrupted H-Ras farnesylation | 
